From PubChem BioAssay
Shown is part of a subset that was picked to be rich in hits.
Fibroblast inh = blocks proliferation of human lung fibroblasts. viability, % at 10 µM. LL 47 human lung fibroblast viability, ATP luminescence; active compounds read low. AID 719. 85,000 compounds, 1.1% hits;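 active means viability at or below 50% in the single dose screen; inactive means viability above 50%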;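 further: compound exposure lasted 72 h before the ATP readout; 100% = median luminescence of untreated cell-only wells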
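Test system: LL 47 human lung fibroblasts; Quantity: 1,150 cells/well; Buffer or medium: IMEM plus 15% FBS; Dosing: tenfold compound dosing solution, DMSO at 0.1%; Timing: overnight cell rest, 72 h compound treatment at 37 °C; Detection: ATP-based CellTiter-Glo luminescent readout; Read-out basis: viability percentage against median untreated-cell control; Controls: cell-only wells, no compound.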
PTEN del growth = growth suppressors of cells with PTEN tumor suppressor deletion; HCT116 PTEN-null viability, CellTiter-Glo, 60 h; active compounds read low; viability, % at 10 µM; 140,000 compounds, 1.2% hits; AID 827;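 active means viability at or below a set limit, 4 SD under the median of all tested compounds, cut at about 3.7% in these data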;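 further: PTEN knockout HCT116 line with beta catenin targeted HCT116 as companion control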
HUVEC inhibit = blocks proliferation of human endothelial cells; HUVEC proliferation, CellTiter-Glo luminescence, 72 h; active compounds read low; viability, % at 10 µM (by protocol); AID 648; 86,000 compounds, 1.1% hits;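 active means viability at or below 30%; inactive means viability above 30%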;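 further: 100% = median luminescence of DMSO-only cell control wells on each plate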
H69AR inhibit = growth inhibitors of human H69AR lung tumor cells; H69AR lung tumor viability, ATP luminescence, 72 h; active compounds read low; viability, % at 10 µM; 85,000 compounds, 6% hits;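 active means viability at or below 40%; inactive means viability above 40%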;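 further: multidrug resistant small cell line overexpressing MRP-1 efflux transporter; 100% = mean luminescence of untreated control wells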
HCT116 bCat-KO = beta-catenin-lacking colon tumor cell growth suppression. HCT116 beta-catenin knockout viability, CellTiter-Glo, 60 h; active compounds read low. viability, % at 10 µM. 140,000 compounds, 1.5% hits. AID 818;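 active means viability at or under a set limit, the compound median less 4 SD, cut at about 6% in these data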;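 further: 0% = Hyamine 1622 control at 20 µM and 100% = untreated cell control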
The depositor's hits bear a star.

`O=C(CSc1ncc(-c2ccc(F)cc2)[nH]1)N1CCCCC1` gave PTEN del growth 94, HUVEC inhibit 102, H69AR inhibit 29* and HCT116 bCat-KO 91.
O=C(Cc1ccc(F)cc1)N/N=C/c1ccncc1 was read as PTEN del growth 95 and HCT116 bCat-KO 99.
Screening COc1cc(C(=O)Nc2ccccc2-c2nnn(CC(N)=O)n2)cc(OC)c1OC returned PTEN del growth 108 and HCT116 bCat-KO 104.
`COc1cc(C)nc(NCc2ccccc2)n1` gave Fibroblast inh 91, PTEN del growth 100, HUVEC inhibit 99, H69AR inhibit 92 and HCT116 bCat-KO 97.
For Fc1cccc(Nc2ncnc3c2cnn3-c2ccccc2)c1 the results were Fibroblast inh 86, HUVEC inhibit 76 and H69AR inhibit 14*.
COc1cccc(-c2nc(-c3ccccc3)no2)c1 was read as Fibroblast inh 93, PTEN del growth 74, HUVEC inhibit 97, H69AR inhibit 66 and HCT116 bCat-KO 73.
For COc1cccc(NC(=O)c2ccc(CN3CCOCC3)cc2)c1 the results were Fibroblast inh 101, PTEN del growth 91, HUVEC inhibit 99, H69AR inhibit 87 and HCT116 bCat-KO 70.
Screening CC(Oc1ccc(Cl)cc1)C(=O)NNC(=S)NC(=O)c1ccco1 (stereo unspecified) returned PTEN del growth 16 and HCT116 bCat-KO 23.
For N=c1c2c(-c3ccccc3)c(-c3ccccc3)n(Cc3ccco3)c2ncn1CCN1CCOCC1 the results were Fibroblast inh 47*, PTEN del growth 1.6*, HUVEC inhibit 18*, H69AR inhibit 36* and HCT116 bCat-KO 1.2*.
Screening CC1(C)C(c2ccccc2)=[N+]([O-])CN1O returned PTEN del growth 89, HUVEC inhibit 96, H69AR inhibit 34* and HCT116 bCat-KO 83.
`CC(C)C(NC(=O)c1ccc(F)cc1)C(=O)OCC(=O)N1CC(=O)Nc2ccccc21` (stereo unspecified) gave PTEN del growth 92 and HCT116 bCat-KO 93.
For CCCCn1c(SC(C)C(=O)c2ccc(OC)cc2)nc2cc(S(N)(=O)=O)ccc21 (stereo unspecified) the results were Fibroblast inh 98, PTEN del growth 58, HUVEC inhibit 102, H69AR inhibit 33* and HCT116 bCat-KO 75.
For Cc1ccccc1Cn1ccc(=NCc2ccccc2)cc1 the results were PTEN del growth 27 and HCT116 bCat-KO 24.
`O=C(Cc1sc(-c2ccccc2)nc1-c1ccccc1)Nc1ccc(Cl)cc1` gave Fibroblast inh 67, PTEN del growth 33, HUVEC inhibit 50, H69AR inhibit 20* and HCT116 bCat-KO 30.
For C=CCOCC(O)CS(=O)(=O)Cc1ccc(Cl)cc1 (stereo unspecified) the results were Fibroblast inh 101, PTEN del growth 106, HUVEC inhibit 95, H69AR inhibit 90 and HCT116 bCat-KO 108.
Cc1ccc(C)n1NC(=O)c1ccccc1O was read as Fibroblast inh 45*, PTEN del growth 48, HUVEC inhibit 88, H69AR inhibit 29* and HCT116 bCat-KO 55.
Screening Cc1ccc(-c2cc(-c3ccccc3)c(C#N)c(N)n2)o1 returned Fibroblast inh 85, PTEN del growth 73, HUVEC inhibit 85, H69AR inhibit 105 and HCT116 bCat-KO 89.
Screening CC(=O)Oc1ccc(N(C(C)=O)S(=O)(=O)c2cccs2)c2ccccc12 returned Fibroblast inh 112, PTEN del growth 78, HUVEC inhibit 4.0*, H69AR inhibit 1.4* and HCT116 bCat-KO 70.
Screening CC1CCN(CCCNC(=O)c2cc3sccc3n2C)CC1 returned Fibroblast inh 96, PTEN del growth 70, HUVEC inhibit 91, H69AR inhibit 76 and HCT116 bCat-KO 72.
Screening CCc1nnc(NC(=O)CCC(=O)NC2CCCc3ccccc32)s1 (stereo unspecified) returned PTEN del growth 97 and HCT116 bCat-KO 90.
Cn1c(=O)[nH]c(=O)c2c1nc(Br)n2CCCSc1nc2ccccc2o1 was read as Fibroblast inh 60, PTEN del growth 17, HUVEC inhibit 57, H69AR inhibit 16* and HCT116 bCat-KO 20.
Screening O=C(N/N=C/c1ccc([N+](=O)[O-])o1)c1cc(-c2ccncc2)nc2ccccc12 returned PTEN del growth 3.3* and HCT116 bCat-KO 2.8*.
`CCOC(=O)c1ccc(NC(=O)CN2C(=O)CCC2=O)cc1` gave Fibroblast inh 97, PTEN del growth 98, HUVEC inhibit 95, H69AR inhibit 117 and HCT116 bCat-KO 97.
Cc1cc(N2CCC3(CC2)OCCO3)n2nc(C)c(-c3ccc(Cl)cc3)c2n1 was read as Fibroblast inh 84, HUVEC inhibit 91 and H69AR inhibit 37*.
`COc1cccc(CNCCc2c[nH]c3ccccc23)c1OCc1ccc(F)cc1` gave PTEN del growth 1.2* and HCT116 bCat-KO 1.4*.
CCOC(=O)c1sc(NC(=O)Nc2ccc(Cl)cc2)cc1C was read as PTEN del growth 5 and HCT116 bCat-KO 5.2*.
COc1ccc(N(C(=O)c2ccco2)C(C(=O)NC2CCCCC2)c2cccs2)cc1OC (stereo unspecified) was read as Fibroblast inh 103, PTEN del growth 102, HUVEC inhibit 115, H69AR inhibit 84 and HCT116 bCat-KO 104.
CCN(CC(=O)Nc1ccc([N+](=O)[O-])cc1OC)CC(=O)NC(C)(C)C was read as PTEN del growth 101 and HCT116 bCat-KO 101.
Screening COc1ccc(Cn2c(-c3ccco3)nc3oc4ccccc4c(=O)c3c2=O)cc1 returned Fibroblast inh 72, PTEN del growth 96, HUVEC inhibit 75, H69AR inhibit 29* and HCT116 bCat-KO 96.
For CCn1c(=O)c2c(O)cc(=O)oc2c2ccccc21 the results were PTEN del growth 83 and HCT116 bCat-KO 88.
COc1cc(CNC2CCCCC2OC)cc(OC)c1OC (stereo unspecified) was read as PTEN del growth 92 and HCT116 bCat-KO 82.
`Fc1ccc(-c2nc3n(n2)Cc2ccccc2-3)cc1` gave Fibroblast inh 73, PTEN del growth 53, HUVEC inhibit 73, H69AR inhibit 37* and HCT116 bCat-KO 51.
`CCN(CC)S(=O)(=O)c1ccc(N2CCOCC2)c(NC(=O)Cc2cccc3ccccc23)c1` gave PTEN del growth 90 and HCT116 bCat-KO 88.
CCOC(=O)Cn1c(=N)n(CCOc2cccc(C)c2)c2ccccc21 was read as Fibroblast inh 93, PTEN del growth 99, HUVEC inhibit 97, H69AR inhibit 88 and HCT116 bCat-KO 91.
Screening COCCCNC(=O)c1cccn2c(=O)c3cc4ccccc4cc3nc12 returned Fibroblast inh 90, PTEN del growth 4, HUVEC inhibit 61, H69AR inhibit 51 and HCT116 bCat-KO 4.3*.
For O=C(/C=C\c1ccc2c(c1)OCO2)Nc1c2c(nn1-c1ccc(Cl)cc1)CSC2 the results were PTEN del growth 55 and HCT116 bCat-KO 68.
`O=C(CSc1ncnc2sc3c(c12)CCCCC3)NCc1ccco1` gave Fibroblast inh 71, PTEN del growth 27, HUVEC inhibit 59, H69AR inhibit 27* and HCT116 bCat-KO 27.
